Test [1] concerns Aorta. Description: Vasodilatory activity in Wistar rat endothelium-denuded cross tolerant thoracic aortic ring assessed as inhibition of phenylephrine-induced contraction preincubated with 0.55 mM GTN for 1 hr followed by washing. In kind it is functional, tissue-based. In a few lines: (§1)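 Endothelium-denuded helical rat aortic strips. After 1 h equilibration, strips were incubated in 0.55 mM GTN for 1 h, then washed extensively for 1 h. Cumulative concentration-response curves were then run on contracted strips. EC50 (µM, mean ± SE, n = 3-15) was compared with untreated strips.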

Test [2] relates to Aorta. Description: Vasodilatory activity in Wistar rat endothelium-denuded thoracic aortic ring assessed as inhibition of phenylephrine-induced contraction. Format: functional, tissue-based. In a few lines:
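Endothelium removed from rat aorta; three helically cut strips per aorta. Once agonist contraction plateaued, cumulative vasodilator concentrations were added. EC50 (µM) given as mean ± SE, n = 3-15.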

The test system of test [3] is Aorta. As to the kind of experiment: Vasodilatory activity in Wistar rat endothelium-denuded thoracic aortic ring assessed as inhibition of phenylephrine-induced contraction drug treated 30 mins after ALDH2 inhibitor benomyl treatment. Format: functional, tissue-based. The settings on record: 0.5 h.
Test [4] concerns Aorta. As to the kind of experiment: Vasodilatory activity in Wistar rat endothelium-denuded thoracic aortic ring assessed as inhibition of phenylephrine-induced contraction drug treated 30 mins after ALDH2 inhibitor chloral hydrate treatment. Format: functional, tissue-based. The settings on record: 0.5 h.
Test [5] has as its system Aorta. As to the kind of experiment: Vasodilatory activity in Wistar rat endothelium-denuded thoracic aortic ring assessed as inhibition of phenylephrine-induced contraction drug treated 30 mins after 1 uM soluble guanylate cyclase heme site inhibitor ODQ treatment. Format: functional, tissue-based. Particulars: 0.5 h.
Test [6] deals with Aorta. As to the kind of experiment: Ratio of EC50 for vasodilatory activity in Wistar rat endothelium-denuded thoracic aortic ring in presence of benomyl to EC50 for vasodilatory activity in Wistar rat endothelium-denuded thoracic aortic ring. Format: functional.
Test [7] concerns Aorta. Description: Ratio of EC50 for vasodilatory activity in Wistar rat endothelium-denuded thoracic aortic ring in presence of chloral hydrate to EC50 for vasodilatory activity in Wistar rat endothelium-denuded thoracic aortic ring. Format: functional.
For test [8], the system named is Aorta. Description: Ratio of EC50 for vasodilatory activity in Wistar rat endothelium-denuded cross tolerant thoracic aortic ring preincubated with 0.55 mM GTN for 1 hr followed by washing to EC50 for vasodilatory activity in Wistar rat endothelium-denuded thoracic aortic ring. Format: functional. In a few lines:
as §1

In the case of `O=[N+]([O-])OC[C@@H](CCc1ccccc1)O[N+](=O)[O-]`, the concentration for a half-maximal effect (EC50) in the test on Aorta [1] was 1600 nM; with Aorta [2], 49 nM; with Aorta [3] it was 120 nM; in the test with Aorta [4] it was 270 nM; in the test on Aorta [5], 29000 nM. Besides, the “Ratio EC50” value in the test on Aorta [6] was 2.4; with Aorta [7] it was 5.5; in the test on Aorta [8], 33.
With `O=[N+]([O-])OC[C@H](Cc1ccccc1)O[N+](=O)[O-]`, the 50% effective concentration (EC50) is 6100 nM with Aorta [1]; 61 nM in the test on Aorta [2]; 600 nM in the test with Aorta [3]; 1200 nM in the test on Aorta [4]; > 100000 nM in the test with Aorta [5]. Further, the “Ratio EC50” value with Aorta [6] was 9.8; with Aorta [7], 20; in the test on Aorta [8], 100.
For the molecule `O=[N+]([O-])OCCCc1ccccc1`, the concentration giving a half-maximal response (EC50) is 20000 nM in the test with Aorta [1]; 160 nM with Aorta [2]; 1500 nM with Aorta [3]; 3000 nM in the test on Aorta [4]; > 100000 nM in the test on Aorta [5]. In addition, the “Ratio EC50” value came to 9.4 in the test with Aorta [6], 19 with Aorta [7] and 125 with Aorta [8].
`O=[N+]([O-])OC[C@@H](Cc1ccccc1)O[N+](=O)[O-]`: the half-maximal effective concentration (EC50) with Aorta [1] is 6400 nM; in the test with Aorta [2], 63 nM; in the test with Aorta [3], 630 nM; in the test on Aorta [4], 1200 nM; in the test with Aorta [5], > 100000 nM. Moreover, the “Ratio EC50” value was found to be 10 with Aorta [6], 19 with Aorta [7] and 102 in the test on Aorta [8].
`O=[N+]([O-])OCCCCc1ccccc1`: the EC50 came to 4500 nM with Aorta [1]; 150 nM with Aorta [2]; 510 nM with Aorta [3]; 1100 nM with Aorta [4]; 66000 nM with Aorta [5]. For the same molecule, the “Ratio EC50” value in the test on Aorta [6] stood at 3.4; with Aorta [7] it was 7.3; with Aorta [8], 30.
Take `O=[N+]([O-])OC[C@H](CCc1ccccc1)O[N+](=O)[O-]`: the concentration giving a half-maximal response (EC50) with Aorta [1] turned out to be 2400 nM; in the test on Aorta [2], 49 nM; in the test with Aorta [3] it was 160 nM; in the test with Aorta [4], 370 nM; with Aorta [5], 30000 nM. The “Ratio EC50” value in the test with Aorta [6] is 3.3; with Aorta [7], 7.6; with Aorta [8], 49.
With `O=[N+]([O-])OCC(CO[N+](=O)[O-])O[N+](=O)[O-]` [NITROGLYCERIN], the EC50 in the test on Aorta [1] was 4400 nM; in the test with Aorta [2], 29 nM; in the test on Aorta [3], 420 nM; in the test with Aorta [4], 940 nM; in the test on Aorta [5] it was > 100000 nM. Moreover, the “Ratio EC50” value came to 14 with Aorta [6], 32 with Aorta [7] and 152 in the test with Aorta [8].

For orientation: EC50 means the concentration at which the effect is half-maximal.

The values are drawn from ChEMBL document CHEMBL1136934, “Synthesis of some novel organic nitrates and comparative in vitro study of their vasodilator profile” (J Med Chem, 2009).
